Source: PubChem BioAssay (Broad Institute)
SIRT5 inh = inhibitors of human sirtuin-5 desuccinylase; 330,000 compounds, 1.1% hits; inhibition, % at 15 µM; Purified SirT5, succinyl-peptide AMC, trypsin-coupled fluorescence; Q9NXA8; in the data active = inhibition above about 15%; inconclusive = no clear call, values can overlap the other calls
Target sequence (Q9NXA8 whole entry, looked up): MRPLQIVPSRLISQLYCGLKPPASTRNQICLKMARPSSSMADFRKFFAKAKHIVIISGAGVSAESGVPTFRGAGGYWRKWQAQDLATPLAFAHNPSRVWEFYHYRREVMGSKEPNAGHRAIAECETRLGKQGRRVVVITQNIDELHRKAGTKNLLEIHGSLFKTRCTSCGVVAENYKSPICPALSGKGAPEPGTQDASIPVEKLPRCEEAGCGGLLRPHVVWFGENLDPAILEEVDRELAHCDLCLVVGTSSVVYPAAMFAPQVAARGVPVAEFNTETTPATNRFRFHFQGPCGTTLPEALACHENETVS
FN deposit inh = fibronectin deposition inhibition. inhibition, % at 12.6 µM. 350,000 compounds, 0.086% hits. AID 743247. AH1F fibroblasts, Alexa488-fibronectin deposition fluorescence, overnight;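 active = mean inhibition across replicates of 30% or more, regardless of how many single replicates reach that level; inconclusive = mean under 30% yet at least half of replicates reach 30%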
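Material – AH1F fibroblast monolayer, labelled fibronectin deposition · Reagent – labelled fibronectin 24 nM · Timing – 1 h adhesion, overnight exposure · Measured by – fluorescence at 485 nm excitation, 525 nm emission · Read-out – inhibition of fibronectin deposition signal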
Statin myotox sup = suppressors of simvastatin-induced myotoxicity in C2C12 myotubes; AID 602340; 330,000 compounds, 0.78% hits; rescue of ATP level, % at 7.49 µM; ATP luminescence, 48 h; scaled: DMSO 0, geranylgeraniol control 100;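 active = mean ATP rescue above about 67%, or every replicate alone reaching that limit, limit read from the data, passing the limit was not always enough; inconclusive = no clear call, values can overlap the other calls; inactive = mean under the limit and some replicate under it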;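 also: myotubes were challenged with 10 µM simvastatin during compound exposure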
E-selectin induc = E-selectin induction on HUVECs; P16581; HUVEC E-selectin immunofluorescence imaging; normalized: neutral wells 0, TNF-alpha wells 100; activation, % at 7.58 µM; 260,000 compounds, 0.37% hits;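 active = mean E-selectin-positive cell signal at least 10% of the positive control, reached in at least 60% of replicates, without over 20% cell loss; inconclusive = no rule given, readout overlaps actives, possibly toxicity-flagged; inactive = the rest, including those meeting only one limit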
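material = human umbilical vein endothelial cells (HUVEC), E-selectin induction | quantity = 3,000 cells/well | medium = EGM-2 growth medium on 0.1% gelatin-coated wells | technique = immunofluorescence imaging | read-out basis = % PE-positive cells | control set = TNF-alpha positive control, DMSO neutral control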
rRNA inh HTS = inhibits bacterial ribosomal RNA function over humanized ribosomes; AID 720706; GFP signal change (wild-type ribosome), % (no concentration beside the values); E. coli WT GFP vs humanized-ribosome RFP mutants, fluorescence, 24 h; stronger effect = lower value; DMSO median 0, no signal -100; 350,000 compounds, 1.6% hits;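 active = significant combined selectivity score with lowered wild-type GFP, culture density cut under 30%, mutant RFP and density less affected; inactive = any of these conditions unmet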
FGF22 binding = FGF22 (human) thermal shift binding; Q9HCT0; activity (Tm shift, normalised), % at 9.99 µM; recombinant FGF22 thermal shift, SYPRO orange fluorescence; percent of sucrose octasulfate shift, DMSO zero; 340,000 compounds, 1.5% hits;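 active = mean Tm shift, scaled 0 neutral to 100 positive control, at about 1.3% or above, every replicate too, limit read from the data; inconclusive = no clear call, values can overlap the other calls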
Target sequence (Q9HCT0 whole entry, looked up): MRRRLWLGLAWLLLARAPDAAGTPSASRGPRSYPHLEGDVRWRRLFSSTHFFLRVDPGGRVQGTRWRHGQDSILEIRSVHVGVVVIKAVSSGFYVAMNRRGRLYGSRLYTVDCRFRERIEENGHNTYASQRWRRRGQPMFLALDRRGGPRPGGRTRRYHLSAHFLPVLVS
Each line names hits and unclear results; the compound was inactive in the other large screens. This is a sample that favours compounds with a hit; in the whole collection about 4% have one here.

C/C(=N\Nc1ccc(C(=O)O)cc1)c1ccc(Br)cc1	SIRT5 inh 21.0
CN(C)C(=O)c1ccc(-c2ccc([C@H]3[C@@H](CO)N4C(=O)CN(C(=O)C5CCCC5)C[C@@H]34)cc2)cc1	none (no result: Statin myotox sup, FGF22 binding)
O=C(Cc1cccc2ccccc12)Nc1cc(Cl)ccc1C(=O)O	none (no result: FGF22 binding)
O=C(C[C@@H]1C[C@H]2c3cc(NC(=O)Nc4ccc(C(F)(F)F)cc4)ccc3O[C@H]2[C@H](CO)O1)NC1CCCCC1	none (no result: FN deposit inh)
N=C1/C(=C\c2ccc(SCc3ccccc3)o2)C(=O)N=C2SC(CC(=O)N3CCOCC3)=NN12	none
O=C(/C=C/c1ccc(Cl)cc1)NC1CC2CCC1C2 (stereo not given)	E-selectin induc 35
C/C=C/c1ccc([C@H]2[C@@H](CO)N(C(C)=O)[C@H]2CN(CC(C)C)C(C)=O)cc1	none (no result: SIRT5 inh, FN deposit inh, FGF22 binding)
Cc1noc(C)c1S(=O)(=O)Nc1ccc2c(c1)C(=O)N([C@@H](C)CO)C[C@H](C)[C@@H](CN(C)S(=O)(=O)c1ccc(F)cc1)O2	none (no result: FN deposit inh)
O=C(CNc1ccc(Cl)cc1)NNC(=S)NCc1ccccc1	none (no result: SIRT5 inh, Statin myotox sup)
C[C@@H]1CN([C@H](C)CO)C(=O)c2ccccc2-c2ccccc2CO[C@@H]1CN(C)C(=O)c1cc(Cl)cc(Cl)c1	none (no result: SIRT5 inh, Statin myotox sup, E-selectin induc, FGF22 binding)
C[C@H]1CCCCO[C@H](CN(C)C(=O)Cc2ccccc2)[C@@H](C)CN([C@@H](C)CO)C(=O)c2cc(NC(=O)Nc3ccccc3)ccc2O1	none (no result: Statin myotox sup, E-selectin induc)
CCOC(=O)/C=C1\SCC(=O)N1CC(=O)NCCc1ccc(F)cc1	none (no result: E-selectin induc)
C[C@@H]1CN([C@H](C)CO)C(=O)Cc2cc(NC(=O)Nc3ccc(F)cc3)ccc2O[C@H]1CN(C)Cc1ccc(Cl)c(Cl)c1	Statin myotox sup inconclusive
Cc1cccc2nc(-c3cccnc3)c(NCCC(C)C)n12	none (no result: Statin myotox sup)
CC1(C)OC2CC3C4CCC5=CC(=O)CCC5(C)C4(F)C(O)CC3(C)C2(C(=O)CO)O1 (stereo not given)	FGF22 binding 44 (no result: SIRT5 inh)
O=C(/C=C/c1cn(CC(O)CN2CCCCC2)c2ccccc12)c1ccccc1 (stereo not given)	rRNA inh HTS -38 (no result: Statin myotox sup, E-selectin induc)
COc1ccc(S(N)(=O)=O)cc1C(=O)NCCCN1CCN(c2cccc(Cl)c2)CC1	none (no result: SIRT5 inh, FN deposit inh, E-selectin induc, rRNA inh HTS, FGF22 binding)
COc1ccc(S(=O)(=O)N(C)C[C@H]2Oc3ccc(NC(=O)CCCN(C)C)cc3C(=O)N([C@H](C)CO)C[C@H]2C)cc1	none (no result: FN deposit inh)
C[C@@H]1CN([C@H](C)CO)C(=O)c2cc(NC(=O)Nc3ccc(F)cc3)ccc2O[C@@H](C)CCCCO[C@H]1CN(C)C(=O)c1ccccc1	none (no result: FN deposit inh, Statin myotox sup, FGF22 binding)
C(=N\Nc1nc(N2CCCC2)nc(N2CCCC2)n1)/c1cccnc1	none (no result: Statin myotox sup)
CCCCCN(C(=O)NC(=O)Nc1ccc(C)cc1C)S(C)(=O)=O	FGF22 binding 43 (no result: Statin myotox sup)
COc1ccc(OC)c2c1C(=O)C(Cl)=C(Cl)C2=O	FN deposit inh 60 (no result: Statin myotox sup)
CN(/N=C/c1cc([N+](=O)[O-])ccc1O)c1ccccc1	none (no result: Statin myotox sup)
Cn1c(CNS(=O)(=O)c2cccc(Cl)c2)cc(=O)n(C)c1=O	none (no result: Statin myotox sup)
O=C1C(=Cc2cccs2)Oc2ccccc21	rRNA inh HTS -18.9 (no result: SIRT5 inh, FGF22 binding)
CCn1c(NCCO)nc2c(c1=O)C(C)(CC)Cc1ccccc1-2 (stereo not given)	rRNA inh HTS -28 (no result: Statin myotox sup)
Cc1cccc(/C(N)=N/OC(=O)COc2ccccc2Cl)c1	SIRT5 inh 17 (no result: Statin myotox sup, E-selectin induc)
CC(=O)NCCC(=O)N1CCCC(CNC(=O)c2ccc(-c3ccccc3)cc2)C1 (stereo not given)	FGF22 binding 43 (no result: Statin myotox sup, E-selectin induc, rRNA inh HTS)
